Assay outcomes from PubChem.
APJ antag – blocks the human apelin receptor APJ; CHO-K1 APJ beta-arrestin complementation, luminescence; inhibition, % at 20 µM; 0.32% of 330,000 active; AID 2521;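 active = inhibition above about 40% at 20 µM, limit read from the data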;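 note: cells challenged with 10 nM apelin-13 agonist together with compound; plate controls were apelin-13 plus DMSO wells for no effect and DMSO wells lacking apelin-13 for full effect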
APJ agonist – agonists of human APJ apelin receptor; P35414; CHO-K1 APJ PathHunter beta-arrestin, luminescence; 0% DMSO wells, 100% apelin; activation, % at 20 µM; 0.11% of 330,000 active;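 active = activation more than six SD over the plate average, tested at 20 µM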;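 note: 0% = DMSO alone and 100% = apelin-13 at 10 nM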
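Assay system: CHO-K1 cells stably expressing ProLink-tagged human APJ and arrestin–beta-gal acceptor. Compound dosing: 20 µM single point, 1% DMSO. Times: 16-18 h seeding, 90 min dark compound exposure, 60 min detection. Detection: beta-gal luminescence. Evaluation: APJ–arrestin association signal. Controls: negative DMSO alone, positive Apelin-13 at 10 nM.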
CXCR6 inh – CXCR6 (human) receptor inhibition. CHO-K1 PathHunter CXCR6 beta-arrestin, luminescence. inhibition, % at 20 µM. 0.36% of 360,000 active; in the data active = inhibition above about 34%, passing the limit was not always enough;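 note: antagonist mode with CXCL16 agonist at 10 nM final; 0% = 10 nM CXCL16 with DMSO and 100% = unstimulated wells without agonist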
CCR6 antag – antagonists of human CCR6 receptor; CHO-K1 CCR6 PathHunter beta-arrestin, luminescence, CCL20-stimulated; inhibition, % at 20 µM; 0.49% of 340,000 active;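 active = compounds whose inhibition of the agonist-driven luminescence signal at 20 µM reaches about 50%, limit read from the data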;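 note: cells stimulated with CCL20 at 14 nM final; plate controls were DMSO with CCL20 for no effect and DMSO without agonist for full effect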
Target sequence (P51684 whole entry, looked up): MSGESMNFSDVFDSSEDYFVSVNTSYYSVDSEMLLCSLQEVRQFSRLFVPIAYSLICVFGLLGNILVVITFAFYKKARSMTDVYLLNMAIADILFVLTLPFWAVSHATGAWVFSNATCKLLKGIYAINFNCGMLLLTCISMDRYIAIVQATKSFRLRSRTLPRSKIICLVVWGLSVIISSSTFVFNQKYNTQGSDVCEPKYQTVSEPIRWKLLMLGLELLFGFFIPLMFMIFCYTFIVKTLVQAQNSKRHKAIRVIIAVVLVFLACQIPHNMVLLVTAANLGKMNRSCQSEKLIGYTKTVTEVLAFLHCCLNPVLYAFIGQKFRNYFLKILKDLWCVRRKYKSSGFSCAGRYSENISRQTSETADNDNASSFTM
EBI2 antag – EBI2 (human) antagonism. P32249. EBI2 beta-arrestin recruitment, luminescence, 7a,25-OHC stimulated. inhibition, % at 5 µM. 0.81% of 360,000 active; in the data active = inhibition above about 38%;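 note: enzyme fragment complementation signal reports receptor beta-arrestin coupling in cells; 0% = agonist plus DMSO wells and 100% = wells without agonist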
APJ ag conf – APJ receptor agonism confirmation | shares compounds with APJ agonist | CHO-K1 APJ PathHunter beta-arrestin, luminescence | activation, % at 20 µM | 10% of 310 active;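 active = activation above 40%, taking the highest of four retests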;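 note: plate controls were DMSO wells for no effect and apelin-13 at 10 nM for full effect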
The depositor's hits bear a star; . = no result given. Rows were chosen to be rich in hits. Some 1.5% of all compounds tested hit in one or more screens of this group.

SMILES	APJ antag	APJ agonist	CXCR6 inh	CCR6 antag	EBI2 antag	APJ ag conf
Cc1ccc(NC(=S)N/N=C2/CCCCc3ccccc32)cc1	22	-7	6	22	18	.
CCCN1C(=O)/C(=C\C=C2\N(CC)c3ccccc3C2(C)C)SC1=S	.	.	19	46	27	.
CC(C)C[C@H](N)c1nnc(S(=O)(=O)Cc2cccc(F)c2)o1	-1	0	13	13	-4	.
COC(=O)[C@]12CCCCC=C1N(Cc1ccc3c(c1)OCO3)C(=O)[C@H](CC(=O)NCC1CCCCC1)C2	.	.	.	.	8	.
CC(=O)Nc1cccc(C(=O)/C=C/c2ccc(N(C)C)cc2)c1	-15	2	-9	5	43*	.
COc1ccc(/C(N)=N/OC(=O)c2ccc([N+](=O)[O-])c(C)c2)cc1OC	-14	11*	-13	-13	1	10
CC(=O)Nc1ccc(NC(=O)COC(=O)c2ccc([N+](=O)[O-])o2)cc1	-22	12*	-24	3	-12	11
Cc1ccc2c(C)c(C)c(=O)n(C)c2c1	.	.	22	-4	-5	.
COc1ccc(-c2ccc3c(c2)S(=O)(=O)c2cccc(C(=O)NC4CCCC4)c2C3=O)cc1OC	1	9.0*	3	-3	-21	11
CCOc1ccc2[nH]c(=O)c(CN(Cc3ccco3)C(CC)c3nnnn3Cc3ccccc3)cc2c1 (configuration not stated)	0	76*	7	13	-5	9
N=c1c(C(=O)NC2CCCCC2)cc2c(=O)n3ccccc3nc2n1CCc1ccccc1	-8	20*	2	19	10	-2
O=[N+]([O-])c1ccc(/C=N/n2c(COc3ccccc3)n[nH]c2=S)cc1	-19	14*	2	17	8	8
C=CCSc1nc2sc(C)c(C)c2c(=O)n1N	-6	-4	-10	14	1	.
COc1cc(/C=C2/C(=O)N(c3ccc(Br)cc3)N=C2C)cc([N+](=O)[O-])c1O	48*	-10	.	.	.	.
CCOC(=O)N1CCN(C(=O)c2ccc3c(c2)sc2nc(-c4ccc(OC)cc4)cn23)CC1	-32	-2	2	7	7	.
CN(C)c1ccc(C(=S)N2CCCC2)cc1Br	5	-4	-11	5	-10	.
Cc1ccc(NC(=O)C/C(N)=N/OC(=O)c2ccccc2)cc1	-22	11*	-13	-30	-7	16
COc1cc(-c2cc(=O)c3c(O)c(OC)c(OC)c(O)c3o2)ccc1O	-146	28*	-17	1	-4	4
O=C(/C=C/c1cccnc1)c1ccc(NC(=O)c2cccc(Br)c2)cc1	18	5	9	23	-3	.
Cc1[nH]c2ccccc2c1C(=O)COC(=O)C1CC(O)CN1S(=O)(=O)c1ccc(Cl)cc1 (configuration not stated)	-16	28*	-6	-14	-16	4
COc1cc(/C=N/NC(=O)c2nc(-c3ccccc3)n(-c3ccccc3)n2)ccc1O	-25	-1	-4	8	6	.
O=C(COC(=O)c1ccccc1Br)Nc1ccc2[nH]c(=O)[nH]c2c1	10	-1	5	3	-9	.
CCOC(=O)c1cnc(-n2nc(C)cc2C)nc1NC(C)c1ccccc1 (configuration not stated)	25	-6	29	41	51*	.
C#CCOCCOCCOCCNc1nc(N2CCN(C(=O)CCCCCCCCCCNC(=O)[C@H]([C@@H](C)CC)n3cc(CCCCN=C(N)N)nn3)CC2)nc(N2CCN(C(=O)CCCCCCCCCCNC(=O)[C@H](CCCCN)n3cc(C)nn3)CC2)n1	40*	83*	.	-13	.	26
COc1ccc(CC(=O)Nc2cccc(-c3nnc(-c4ccc(C)cc4)o3)c2)cc1OC	-14	28*	14	21	-21	24
SMILES	APJ antag	APJ agonist	CXCR6 inh	CCR6 antag	EBI2 antag	APJ ag conf
Cc1noc(C)c1NC(=O)Nc1ccc2c(c1)C(=O)N([C@H](C)CO)C[C@H](C)[C@@H](CN(C)C(=O)NC1CCCCC1)O2	0	0	-3	9	8	.
COc1ccc(S(=O)(=O)N(C)c2ccc(C(=O)Nc3cccnc3)cc2)cc1OC	-3	8	-1	3	-2	.
COc1cc(/C=C/c2ccc3cccc(O)c3n2)cc(Cl)c1OC	13	-9	5	23	9	.
CC1(C)CC(=O)CC(=O)/C1=N\Nc1c(Cl)cc(Cl)cc1Cl	10	-4	8	36	4	.
O=C(COC(=O)Cc1c(Cl)cccc1Cl)Nc1ccccc1-c1ccccc1	3	-2	-8	17	12	.
C#CCNC(=O)C1=C[C@H](c2ccc(C(F)(F)F)cc2)C[C@H](OCc2ccc(CO)cc2)O1	10	1	5	13	8	.
CCCCN(C)CCn1c(=S)[nH]c2cc(OCC)c(OCC)cc2c1=O	-25	54*	-4	11	3	23
COc1cc2cc(C(=O)N3CCN(Cc4ccc5c(c4)OCO5)CC3)[nH]c2cc1OC	-7	2	4	10	13	.
CCOCCCN(C)C1CCN(S(=O)(=O)c2csc(C(N)=O)c2)CC1	-22	0	4	13	-18	.
CSc1ccc(C(=O)C2CCCN(C(=O)c3ccc4c(c3)no[n+]4[O-])C2)cc1 (configuration not stated)	-107	18*	-18	-3	-9	44*
Cc1ccc(S(=O)(=O)N2C(=O)CCC2C(=O)O/N=C(\N)c2cccc([N+](=O)[O-])c2)cc1 (configuration not stated)	-132	37*	-36	-41	-9	23
CCOc1cc2[nH]c(=S)n(CCN3CCC(C)CC3)c(=O)c2cc1OCC	-1	27*	-2	14	0	13
CCOc1ccc(C(=O)COc2ccc(NC(C)=O)cc2)cc1	-5	-1	0	12	3	.
O=S(=O)(NCc1nnc2ccccn12)c1ccc(Cl)cc1	12	-3	-2	-5	-11	.
O=C(c1ccc(-c2ccccc2)cc1)c1ccc([N+](=O)[O-])cc1	-30	1	.	.	.	.
O=C(NCCCN1CCOCC1)c1cc(S(=O)(=O)N2CCCCC2)ccc1Cl	.	.	-1	.	-4	.
COc1cc(S(=O)(=O)N2CCN(Cc3ccc4c(c3)OCO4)CC2)ccc1NC(C)=O	-5	16*	-2	.	-2	-4
COc1ccc(/C(N)=N/OC(=O)c2cccs2)cc1OC	-72	18*	-15	-5	-1	26
CC(C)Nc1ccc(Nc2ccnc3cc4ccccc4cc23)cc1	10	24*	12	23	24	34
CCOc1cc2[nH]c(=S)n(CCCC(=O)NCc3ccccn3)c(=O)c2cc1OCC	8	118*	-2	13	1	29
